Common to all, as to assay type: functional
In assay [1] the test system is Mythimna separata. Description: Insecticidal activity against second instar larval stage of Mythimna separata (Oriental armyworm) in compound pretreated corn leaves assessed as mortality at 500 mg/l at 25 +/-1 degC after 48 hr.
The subject of assay [2] is Aphis craccivora. Description: Insecticidal activity against apterous adult stage of Aphis craccivora (cowpea aphid) in horsebean leaves assessed as mortality at 500 mg/l at 25 +/-1 degC treated for 5 secs measured after 24 hr by leaf-dip method. The method, boiled down: (§1)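 Leaf-dip assay: horsebean leaves carrying 40-60 apterous adults were dipped in diluted compound, excess liquid was blotted off with filter paper, and they were held at 25 ± 1 °C, 50% RH. Controls were water containing Triton X-100. Mortality was scored 24 h after treatment, with three repetitions per treatment. Data were adjusted and subjected to probit analysis.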

Assay [3] relates to Nilaparvata lugens. Kind of assay: Toxicity ratio of imidacloprid LC50 to compound LC50 for macropterous adult stage of imidaclopride-sensitive Nilaparvata lugens (brown planthopper) after 48 hr by microtopical application technique. The method, boiled down:
(§2)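 Toxic ratio is imidacloprid's baseline-toxicity LC50 divided by the compound's LC50. LC50 values come from topical application of acetone solutions (0.08 μL droplet, prothorax notum, CO2 anesthesia) to unmated macropterous females aged 2-3 days, about 30 per concentration, three repeats. Insects were reared on seedlings at 25 ± 1 °C, and values were derived by probit analysis.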

The test system of assay [4] is Aphis craccivora. Description: Insecticidal activity against apterous adult stage of Aphis craccivora (cowpea aphid) in horsebean leaves assessed as mortality at 25 +/-1 degC treated for 5 secs measured after 24 hr by leaf-dip method. The method, boiled down:
as §1

The subject of assay [5] is Nilaparvata lugens. Kind of assay: Insecticidal activity against macropterous adult stage of imidaclopride-resistant Nilaparvata lugens (brown planthopper) assessed as concentration required to induce mortality per pest at 25 +/-1 degC applied topically to the prothorax notum of insect prior to rearing on rice seedlings measured after 48 hr by microtopical application technique. The method, boiled down: (§3)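 Microtopical application on unmated macropterous adult females aged 2-3 days. Compounds were serially diluted in acetone, and a 0.08 μL droplet was applied to the prothorax notum under CO2 anesthesia. About 30 insects were used per concentration, with three repeats; controls received acetone. Insects were then reared on soilless seedlings at 25 ± 1 °C, 16/8 h light/dark. LC50 (ng/pest) was obtained from probit regression lines.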

Assay [6] has as its system Nilaparvata lugens. Description: Toxicity ratio of imidacloprid LC50 to compound LC50 for macropterous adult stage of imidaclopride-resistant Nilaparvata lugens (brown planthopper) after 48 hr by microtopical application technique. The method, boiled down:
as §2

Assay [7] deals with Mythimna separata. Kind of assay: Insecticidal activity against second instar larval stage of Mythimna separata (Oriental armyworm) in compound pretreated corn leaves assessed as mortality at 25 +/-1degC after 48 hr.
For assay [8], the system named is Nilaparvata lugens. Kind of assay: Insecticidal activity against macropterous adult stage of imidaclopride-sensitive Nilaparvata lugens (brown planthopper) assessed as concentration required to induce mortality per pest at 25 +/-1 degC applied topically to the prothorax notum of insect prior to rearing on rice seedlings measured after 48 hr by microtopical application technique. The method, boiled down:
as §3

For `O=[N+]([O-])C1=C2N(Cc3ccc(Cl)cc3)CCN2[C@@H]2CC[C@H]1O2`, the values for the mortality at 500 µg/mL in assay [1] and in assay [2] were 0% and 95.7%, respectively.
In the case of `O=[N+]([O-])/N=C1\NCCN1Cc1ccc(Cl)nc1` [IMIDACLOPRID], the RatioLC50 in assay [3] and in assay [6] was 1 each time. Further, the LC50 in assay [4] was 35 µM; in assay [5] it was 22.1614 ng; in assay [7] it was 125 µM; in assay [8], 0.1316 ng. The mortality at 500 µg/mL in assay [1] and in assay [2] was 100% in each case.
For `O=[N+]([O-])C1=C2N(Cc3cnc(Cl)s3)CCN2[C@@H]2CC[C@H]1O2`, the figures for the LC50 in assay [4] and in assay [7] were 8.83 µM and 49.6 µM, respectively. The mortality at 500 µg/mL in assay [1] and in assay [2] was 100% each time.
As to `COC(/C=C(\C1=NCCN1Cc1ccc(Cl)nc1)[N+](=O)[O-])/C(=C1\NCCN1Cc1ccc(Cl)nc1)[N+](=O)[O-]` (configuration not stated), the mortality at 500 µg/mL in assay [1] worked out at 100%; in assay [2] it was 97.7%.
Regarding `O=[N+]([O-])/C=C1/NCCN1Cc1ccc(Cl)nc1`, the LC50 came out at 5.12 µM in assay [4] and 70.9 µM in assay [7]. Moreover, the mortality at 500 µg/mL in assay [1] and in assay [2] was 100% throughout.
`O=[N+]([O-])C1=C2N(Cc3ccccc3)CCN2[C@@H]2CC[C@H]1O2`: the mortality at 500 µg/mL in assay [1] amounted to 0%; in assay [2] it was 13.6%.
With `O=[N+]([O-])/C(=C1/NCCN1Cc1ccc(Cl)nc1)C(O)/C=C(\C1=NCCN1Cc1ccc(Cl)nc1)[N+](=O)[O-]` (configuration not stated), in assay [7], the LC50 turned out to be 195 µM. The mortality at 500 µg/mL in assay [1] was determined as 100%; in assay [2], 78.1%.
As to `O=[N+]([O-])/C(=C/C/C=C(\C1=NCCN1Cc1ccc(Cl)nc1)[N+](=O)[O-])C1=NCCN1Cc1ccc(Cl)nc1`, the LC50 in assay [4] came out at 9.51 µM; in assay [7], 28 µM. Besides, the mortality at 500 µg/mL in assay [1] and in assay [2] was 100% throughout.
In the case of `O=[N+]([O-])C1=C2N(Cc3ccc(Cl)nc3)CCN2[C@@H]2CC[C@H]1O2`, the RatioLC50 was found to be 1.77 in assay [3] and 40.4 in assay [6]. Further, the LC50 in assay [4] was found to be 4.71 µM; in assay [5] it was 0.4925 ng; in assay [7], 38.7 µM; in assay [8] it was 0.0742 ng. In addition, the mortality at 500 µg/mL in assay [1] and in assay [2] was 100% each time.

The record behind these values is ChEMBL document CHEMBL3045003, “Divalent and oxabridged neonicotinoids constructed by dialdehydes and nitromethylene analogues of imidacloprid: design, synthesis, crystal structure, and insecticidal activities” (2010).
